Calls of active or inactive are those of the source. No cut-off for these calls is given here.
What was measured:
[1] = system: HL-60; assay: Induction of cytochrome-c release in human HL60 cells at 30 uM incubated for 24 hrs by immunoblotting method; assay type: functional, cell-based
Method in brief: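 HL-60 cells treated 24 h with 30 µM compound. Cytosolic extracts immunoblotted for cytochrome c released from mitochondria. β-Actin used as loading control.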

[2] = system: HL-60; assay: Induction of apoptosis in human HL60 cells assessed as hypodiploid cells level incubated for 24 hrs in presence of 10 uM JNK/SAPK inhibitor SP600125 by flow cytometry; assay type: functional, cell-based
Method in brief: (§1)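 HL-60 cells preincubated 1 h with PD98059 (10 µM), SP600125 (10 µM) or SB203580 (2 µM), then treated with compound. Hypodiploid (apoptotic) cells quantified by flow cytometry of propidium iodide-stained nuclei. Three independent experiments, each in triplicate.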

[3] = system: HL-60; assay: Cytotoxicity against human HL60 cells assessed as cell viability after 48 hrs at 30 uM by MTT assay; assay type: functional; details: HL-60, 48 h, read-out: Activity
Method in brief: (§2)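 HL-60 cells, quiescent (fresh) PBMC and phytohemagglutinin-activated healthy human PBMC cultured 48 h over a concentration range of compound. Proliferation measured. Means ± SE of two independent experiments, each in triplicate.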

[4] = system: HL-60; assay: Induction of apoptosis in human HL60 cells assessed as hypodiploid cells level at 30 uM incubated for 24 hrs in presence of caspase-9 inhibitor z-LEHD-fmk by flow cytometry; assay type: functional, cell-based
Method in brief: (§3)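 HL-60 cells given 30 µM compound for 24 h, alone or with z-VAD-fmk (100 µM), z-DEVD-fmk, z-IETD-fmk or z-LEHD-fmk (each 50 µM). Propidium iodide staining, hypodiploid cells quantified by flow cytometry. Three independent experiments, each in triplicate.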

[5] = system: HL-60; assay: Cell cycle arrest in human HL60 cells assessed as accumulation at G2/M phase at 30 uM incubated for 24 hrs by flow cytometry (reference value: 33.2 +/- 2.1%); assay type: functional
[6] = biological target: T1, Mitogen-activated protein kinase; ERK1/ERK2 (Homo sapiens) (UniProt P27361+P28482); assay: Induction of ERK1/2 phosphorylation in human HL60 cells after 6 hrs by Western blotting; assay type: cell-based; details: HL-60
T1 sequence (P27361 whole entry, looked up): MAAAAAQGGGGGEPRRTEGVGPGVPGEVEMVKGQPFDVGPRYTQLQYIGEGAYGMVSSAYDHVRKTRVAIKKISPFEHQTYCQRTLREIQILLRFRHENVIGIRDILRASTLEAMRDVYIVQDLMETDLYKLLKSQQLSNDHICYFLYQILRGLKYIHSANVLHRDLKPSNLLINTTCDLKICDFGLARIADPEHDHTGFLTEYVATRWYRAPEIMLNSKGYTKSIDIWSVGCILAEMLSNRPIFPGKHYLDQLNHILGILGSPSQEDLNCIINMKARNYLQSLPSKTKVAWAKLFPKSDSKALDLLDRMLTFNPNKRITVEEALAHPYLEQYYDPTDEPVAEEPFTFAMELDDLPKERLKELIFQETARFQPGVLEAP
T1 sequence (P28482 whole entry, looked up): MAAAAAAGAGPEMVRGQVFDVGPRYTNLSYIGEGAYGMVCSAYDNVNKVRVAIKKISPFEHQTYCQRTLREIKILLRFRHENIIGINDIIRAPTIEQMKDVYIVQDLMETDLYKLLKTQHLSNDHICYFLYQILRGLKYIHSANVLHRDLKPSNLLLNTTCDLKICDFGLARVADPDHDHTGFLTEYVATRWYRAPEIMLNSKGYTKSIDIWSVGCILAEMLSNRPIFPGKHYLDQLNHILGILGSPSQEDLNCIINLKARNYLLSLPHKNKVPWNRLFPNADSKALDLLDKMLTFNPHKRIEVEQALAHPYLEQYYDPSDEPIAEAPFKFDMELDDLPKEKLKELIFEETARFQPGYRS
Method in brief: (§4)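 HL-60 cells (1 × 10⁶/mL) treated with compound (10–30 µM) for various times. Where used, PD98059 (10 µM) was added 1 h beforehand. Lysates run on 10% SDS-PAGE and immunoblotted for phosphorylated ERK 1/2, JNK/SAPK or p38MAPK. Blots stripped and reprobed for the total kinase as loading control.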

[7] = biological target: T2, c-Jun N-terminal kinase, JNK (Homo sapiens) (UniProt P45983+P53779+P45984); assay: Induction of JNK/SAPK phosphorylation in human HL60 cells after 30 mins by Western blotting; assay type: cell-based; details: HL-60; method in brief: as §4
[8] = system: HL-60; assay: Induction of DNA fragmentation in human HL60 cells at 10 uM incubated for 24 hrs by agarose gel electrophoresis; assay type: functional, cell-based
Method in brief: (§5)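 HL-60 cells treated with the indicated concentrations. Genomic DNA extracted, run on agarose gel and visualised under UV after ethidium bromide staining, looking for internucleosomal fragmentation.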

[9] = system: HL-60; assay: Induction of DNA fragmentation in human HL60 cells at 30 uM incubated for 24 hrs by agarose gel electrophoresis; assay type: functional, cell-based; method in brief: as §5
[10] = biological target: T3, MAP kinase p38 (Homo sapiens) (UniProt O15264+Q15759+Q16539+P53778); assay: Induction of p38MAPK phosphorylation in human HL60 cells after 30 mins by Western blotting; assay type: cell-based; details: HL-60; method in brief: as §4
[11] = system: HL-60; assay: Cell cycle arrest in human HL60 cells assessed as accumulation at subG1 phase at 30 uM incubated for 24 hrs by flow cytometry (reference value: 2.3 +/- 0.5%); assay type: functional
[12] = system: HL-60; assay: Cytotoxicity against human HL60 cells after 72 hrs by MTT assay; assay type: functional, cell-based; details: HL-60, 72 h
Method in brief: (§6)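 MTT colorimetric assay on HL-60 and HL-60/MX1 cells (RPMI 1640, 10% heat-inactivated FBS), 72 h exposure, absorbance 570 nm. IC50 obtained graphically by curve fitting. Means ± S.E. of three independent experiments, each in triplicate.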

[13] = system: HL-60; assay: Cell cycle arrest in human HL60 cells assessed as accumulation at G1 phase at 10 uM incubated for 24 hrs by flow cytometry (reference value: 48 +/- 1.6%); assay type: functional
[14] = system: HL-60; assay: Induction of apoptosis in human HL60 cells assessed as hypodiploid cells level at 30 uM incubated for 24 hrs in presence of caspase inhibitor z-VAD-fmk by flow cytometry; assay type: functional, cell-based; method in brief: as §3
[15] = system: HL-60; assay: Induction of apoptosis in human HL60 cells assessed as changes in nuclear morphology at 30 uM incubated for 24 hrs by fluorescence microscopy (reference value: 4.9 +/- 1.0%)
[16] = Cytotoxicity against human proliferating PBMCs assessed as cell viability after 48 hrs at 30 uM by MTT assay; assay type: cell-based, PBMC; details: read-out: Activity; method in brief: as §2
[17] = biological target: T1, Mitogen-activated protein kinase; ERK1/ERK2 (Homo sapiens); assay: Induction of ERK1/2 phosphorylation in human HL60 cells after 30 mins in presence of 10 uM MEK1/2 inhibitor PD98059 by Western blotting; assay type: cell-based; details: HL-60; method in brief: as §4
[18] = system: HL-60; assay: Induction of p21'Cip1 protein expression in human HL60 cells at 30 uM incubated for 24 hrs by Western blotting method; assay type: functional, cell-based
Method in brief: (§7)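 HL-60 cells (1 × 10⁶/mL) exposed to compound, harvested at 24 h. Lysed in Tris-HCl pH 7.4/Triton X-100 buffer with phosphatase and protease inhibitors, 15 min at 4 °C. Equal protein run on SDS-PAGE (7.5% PARP, 12.5% caspases) and immunoblotted on PVDF. β-Actin used as loading control.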

[19] = system: PBMC; assay: Induction of MLL gene cleavage in human proliferating PBMCs at 30 uM incubated for 16 hrs by inverse PCR method; assay type: functional, cell-based
Method in brief: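 Peripheral blood mononuclear cells exposed to 30 µM compound for 16 h. Genomic DNA digested with Xba I and circularised. Nested inverse PCR (MF1–MR1, then MF2–MR2). Wild-type MLL removed by Pvu II digestion before PCR to reveal rearrangement products.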

[20] = system: HL-60; assay: Induction of procaspase-3 processing in human HL60 cells at 30 uM incubated for 24 hrs by immunoblotting method; assay type: functional, cell-based; method in brief: as §7
[21] = system: HL-60; assay: Cell cycle arrest in human HL60 cells assessed as accumulation at S phase at 10 uM incubated for 24 hrs by flow cytometry (reference value: 16.7 +/- 0.5%); assay type: functional
[22] = system: HL-60; assay: Induction of apoptosis in human HL60 cells assessed as hypodiploid cells level at 30 uM incubated for 24 hrs in presence of caspase-8 inhibitor z-IETD-fmk by flow cytometry; assay type: functional, cell-based; method in brief: as §3
[23] = system: HL-60; assay: Cell cycle arrest in human HL60 cells assessed as accumulation at G2/M phase at 10 uM incubated for 24 hrs by flow cytometry (reference value: 33.2 +/- 2.1%); assay type: functional
[24] = system: HL-60; assay: Induction of apoptosis in human HL60 cells assessed as hypodiploid cells level incubated for 24 hrs in presence of 2 uM p38MAPK inhibitor SB203580 by flow cytometry; assay type: functional, cell-based; method in brief: as §1
[25] = biological target: T1, Mitogen-activated protein kinase; ERK1/ERK2 (Homo sapiens); assay: Induction of ERK1/2 phosphorylation in human HL60 cells after 30 mins by Western blotting; assay type: cell-based; details: HL-60; method in brief: as §4
[26] = system: HL-60; assay: Induction of caspase activation in human HL60 cells assessed as increase in PARP cleavage at 30 uM incubated for 24 hrs by immunoblotting method; assay type: functional, cell-based; method in brief: as §7
[27] = biological target: T2, c-Jun N-terminal kinase, JNK (Homo sapiens); assay: Induction of JNK/SAPK phosphorylation in human HL60 cells after 6 hrs by Western blotting; assay type: cell-based; details: HL-60; method in brief: as §4
[28] = system: HL-60; assay: Induction of cyclin D1 protein expression in human HL60 cells at 30 uM incubated for 24 hrs by Western blotting method; assay type: functional, cell-based; method in brief: as §7
[29] = system: HL-60; assay: Cell cycle arrest in human HL60 cells assessed as accumulation at subG1 phase at 10 uM incubated for 24 hrs by flow cytometry (reference value: 2.3 +/- 0.5%); assay type: functional
[30] = biological target: T3, MAP kinase p38 (Homo sapiens); assay: Induction of p38MAPK phosphorylation in human HL60 cells after 4 hrs by Western blotting; assay type: cell-based; details: HL-60; method in brief: as §4
[31] = Cytotoxicity against human HL60/MX1 cells after 72 hrs by MTT assay; assay type: functional, cell-based; details: HL60/MX1, 72 h; method in brief: as §6
[32] = system: HL-60; assay: Induction of apoptosis in human HL60 cells assessed as hypodiploid cells level at 30 uM incubated for 24 hrs in presence of caspase-3 and -7 inhibitor z-DEVD-fmk by flow cytometry; assay type: functional, cell-based; method in brief: as §3
[33] = system: HL-60; assay: Induction of procaspase-6 processing in human HL60 cells at 30 uM incubated for 24 hrs by immunoblotting method; assay type: functional, cell-based; method in brief: as §7
[34] = system: HL-60; assay: Induction of apoptosis in human HL60 cells assessed as incidence of condensed and fragmented chromatin at 30 uM incubated for 24 hrs by fluorescent microscopy; assay type: functional, cell-based
[35] = system: HL-60; assay: Induction of Bid protein cleavage in human HL60 cells at 30 uM incubated for 24 hrs by Western blotting method; assay type: functional, cell-based; method in brief: as §7
[36] = system: HL-60; assay: Cytotoxicity against human HL60 cells at 100 uM after 72 hrs by MTT assay
[37] = system: HL-60; assay: Induction of procaspase-9 cleavage in human HL60 cells at 30 uM incubated for 24 hrs by immunoblotting method; assay type: functional, cell-based; method in brief: as §7
[38] = system: HL-60; assay: Cell cycle arrest in human HL60 cells assessed as accumulation at G1 phase at 30 uM incubated for 24 hrs by flow cytometry (reference value: 48 +/- 1.6%); assay type: functional
[39] = system: HL-60; assay: Induction of procaspase-7 processing in human HL60 cells at 30 uM incubated for 24 hrs by immunoblotting method; assay type: functional, cell-based; method in brief: as §7
[40] = system: HL-60; assay: Cell cycle arrest in human HL60 cells assessed as accumulation at S phase at 30 uM incubated for 24 hrs by flow cytometry (reference value: 16.7 +/- 0.5%); assay type: functional
[41] = system: HL-60; assay: Increase in apoptosis in human HL60 cells assessed as hypodiploid cells level incubated for 24 hrs in presence of 10 uM MEK1/2 inhibitor PD98059 by flow cytometry (reference value: 15%); assay type: functional; method in brief: as §1
[42] = system: HL-60; assay: Induction of procaspase-8 hydrolysis in human HL60 cells at 30 uM incubated for 24 hrs by immunoblotting method; assay type: functional, cell-based; method in brief: as §7

## COC(=O)c1c(C)c(C)cc2c(=O)cc(-c3ccccc3C)oc12
[1]
  Activity: Active
[2]
  Activity: Active
[3]
  viability at 30 µM: 25%
[4]
  Activity: inactive
[5]
  Activity: 11.8%
[6]
  Activity: Active
[7]
  Activity: Active
[8]
  Activity: Active
[9]
  Activity: Active
[10]
  Activity: Active
[11]
  Activity: 28.5%
[12]
  IC50: 10.1 µM
[13]
  Activity: 53%
[14]
  Activity: inactive
[15]
  Activity: 26.9%
[16]
  viability at 48 h, 30 µM: 75%
[17]
  Activity: inactive
[18]
  Activity: Active
[19]
  Activity: Active
[20]
  Activity: Active
[21]
  Activity: 16.6%
[22]
  Activity: inactive
[23]
  Activity: 24.4%
[24]
  Activity: Active
[25]
  Activity: Active
[26]
  Activity: Active
[27]
  Activity: Active
[28]
  Activity: Active
[29]
  Activity: 5.5%
[30]
  Activity: inactive
[31]
  IC50: 18.9 µM
[32]
  Activity: inactive
[33]
  Activity: Active
[34]
  Activity: Active
[35]
  Activity: Active
[36]
  Activity: Active
[37]
  Activity: Active
[38]
  Activity: 48.1%
[39]
  Activity: Active
[40]
  Activity: 7.6%
[41]
  Activity: 25%
[42]
  Activity: Active
